From ChEMBL document CHEMBL5352477, “Isoform selectivities of novel 4-hydroxycoumarin imines as inhibitors of myosin II” (Eur J Med Chem, 2023)
Converted amounts (≈) assume the structure as drawn. The source made the active and inactive calls. The calls are words filed in the database; no cut-off is given here.

Assays:
[1] = Inhibition of full length chicken phosphorylated myosin 2 smooth muscle isoform derived from gizzard ATPase activity assessed as reduction in steady-state rabbit F-actin-activated Mg2+ ATPase activity incubated for 6 to 24 mins in presence of ATPase buffer at 7.0 containing Mgcl2 and ATP by fluorescence-based assay; type: tissue-based, Gallus gallus
COS-7 [2] = assay: Inhibition of Non-muscle myosin IIB in African green monkey COS-7 cells assessed as inhibition of cytokinesis by measuring increase in nuclei to cell ratio (N/C) at 40 uM incubated for 24 hrs by fluorescein-diacetate, Hoechst 33342 and propidium iodide staining based fluorescence microscopy relative to control; settings: Chlorocebus aethiops
Procedure, shortened: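 COS-7 cells (4,000/well) preincubated 24 h at 37 °C in 5% CO2, then exposed 24 h to 40 μM compound, final 1% DMSO. Media and 1% DMSO served as negative controls; para-aminoblebbistatin 20 μM and blebbistatin 10 μM as positive controls. Stained 10 min with FDA 6 μM, Hoechst 33342 10 μM and PI 4 μM, then imaged; N/C counted excluding PI-positive nuclei. Triplicate wells, ≥2 experiments, ≥600 cells per well.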

COS-7 [3] = assay: Cytotoxicity against Green monkey COS-7 cells assessed as reduction in cell viability incubated for 24 hrs by MTT assay; type: toxicity, cell-based; settings: chlorocebus aethiops, cos-7, 24 h
Procedure, shortened: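 COS-7 cells seeded at 2.5 × 10^4 per well, grown 24 h at 37 °C in 5% CO2, then treated 24 h with 20, 40, 100 or 200 μM compound in media with 1% DMSO (4 wells each). MTT 1.2 mM in PBS for 2 h in the dark, lysis in 0.1% NP-40/isopropanol with HCl, A564 read; CC50 and CC90 taken as concentrations giving 50% and 90% loss of viability.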

[4] = Inhibition of full length bovine Myosin-2 cardiac muscle isoform from left ventricle ATPase activity assessed as reduction in steady-state rabbit F-actin-activated Mg2+ ATPase activity incubated for 6 to 24 mins in presence of ATPase buffer at 7.0 containing Mgcl2 and ATP by fluorescence-based assay; set-up: species or system Bos taurus, Heart left ventricle
[5] = Inhibition of full length rabbit myosin 2 skeletal muscle isoform derived from Psoas muscle ATPase activity assessed as reduction in steady-state rabbit F-actin-activated Mg2+ ATPase activity incubated for 6 to 24 mins in presence of ATPase buffer at 7.0 containing Mgcl2 and ATP by fluorescence-based assay; type: tissue-based, Oryctolagus cuniculus
[6] = Selectivity index, ratio of IC50 for inhibition of full length bovine cardiac muscle myosin II ATPase activity to IC50 for inhibition of full length rabbit skeletal muscle myosin II ATPase activity
[7] = Kinetic solubility of the compound in 2.5% DMSO/PBS at pH 7.4 incubated for 1 hrs by nephelometry; type: physicochemical; settings: for Kinetic_solubility: buffer, pH 7.4, 1 h; for solubility kinetic at 1 h: 2.5% DMSO/PBS, pH 7.4, read-out: Kinetic_solubility
Procedure, shortened: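 DMSO stock (20 mM) added to PBS pH 7.4, then serially diluted in quadruplicate at a constant 2.5% DMSO. Plates shaken 2 min, incubated 1 h at 37 °C, shaken 3 min, and turbidity read by nephelometry; average blank subtracted.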

| SMILES | IC50 [1] [µM] | inhibition (COS-7 [2]) | also measured |
| --- | --- | --- | --- |
| C/C(=N\OCc1ccccc1)c1c(O)c2ccccc2oc1=O | ≥ 100 | inactive |  |
| Cc1ccc2c(c1)C(=O)[C@]1(O)CCN(c3ccccc3)C1=N2 | ≥ 100 | inactive |  |
| COCCC/N=C(\C)c1c(O)c2ccccc2oc1=O | ≥ 100 | inactive | CC10 (COS-7 [3]): 339 µM; CC50 (COS-7 [3]): > 1000 µM; IC50 [4]: 38 µM; IC50 [5]: 11 µM; Ratio IC50 [6]: 3.5 |
| CCCCC/N=C(\C)c1c(O)c2cc([N+](=O)[O-])ccc2oc1=O | ≥ 100 | inactive |  |
| COc1cccc(C/N=C(\C)c2c(O)c3ccccc3oc2=O)c1 | ≥ 100 | inactive | CC10 (COS-7 [3]): 39 µM; CC50 (COS-7 [3]): > 200 µM; IC50 [4]: 4.4 µM; IC50 [5]: 9.1 µM; Ratio IC50 [6]: 0.5 |
| COc1ccc(C/N=C(\C)c2c(O)c3ccccc3oc2=O)cc1 | ≥ 100 | inactive | CC10 (COS-7 [3]): 36 µM; CC50 (COS-7 [3]): > 200 µM; IC50 [4]: 5.4 µM; IC50 [5]: 1.6 µM; Ratio IC50 [6]: 3.4 |
| COc1ccc(COCCC/N=C(\C)c2c(O)c3ccccc3oc2=O)cc1 | ≥ 100 | inactive | CC10 (COS-7 [3]): 46 µM; CC50 (COS-7 [3]): > 200 µM; IC50 [4]: ≥ 100 µM; Kinetic_solubility [7]: 103 µM; IC50 [5]: 50 µM |
| C/C(=N\Nc1ccccc1)c1c(O)c2ccccc2oc1=O | ≥ 100 | inactive |  |
| C/C(=N\Cc1cccnc1)c1c(O)c2ccccc2oc1=O | ≥ 100 | inactive |  |
| C/C(=N\CCO)c1c(O)c2ccccc2oc1=O | ≥ 100 | inactive |  |
| C/C(=N\CCCO)c1c(O)c2ccccc2oc1=O | ≥ 100 | inactive |  |
| C/C(=N\Cc1ccccc1)c1c(O)c2ccccc2[nH]c1=O | ≥ 100 | inactive |  |
| C/C(=N\CCCOCc1ccc2c(c1)OCO2)c1c(O)c2ccccc2oc1=O | ≥ 100 | inactive | CC10 (COS-7 [3]): 110 µM; CC50 (COS-7 [3]): > 200 µM; IC50 [4]: ≥ 100 µM; Kinetic_solubility [7]: 122 µM; IC50 [5]: 29 µM |
| C/C(=N\Cc1ccc(C)cc1)c1c(O)c2ccccc2oc1=O | ≥ 100 | inactive |  |
| C/C(=N\Cc1ccccn1)c1c(O)c2ccccc2oc1=O | ≥ 100 | inactive |  |
| CCC/N=C(\C)c1c(O)c2ccccc2oc1=O | ≥ 100 | inactive |  |
| COc1cc(/C=C/C(=O)c2c(O)c3ccccc3oc2=O)ccc1O | ≥ 100 | inactive | IC50 [4]: ≥ 100 µM; IC50 [5]: ≥ 100 µM |
| CCOCC/N=C(\C)c1c(O)c2ccccc2oc1=O | ≥ 100 | inactive | CC10 (COS-7 [3]): 184 µM; CC50 (COS-7 [3]): > 1000 µM; IC50 [4]: 24 µM; IC50 [5]: 19 µM; Ratio IC50 [6]: 1.3 |
| CCCC/N=C(\C)C1C(=O)Oc2ccccc2C1=O (stereo unspecified) | ≥ 100 | inactive | solubility kinetic at 1 h [7]: 607 µM (≈ 157 µg/mL) |
| CCCCC/N=C(\C)c1c(O)c2ccccc2[nH]c1=O | ≥ 100 | inactive |  |
| C/C(=N\C(C)C)c1c(O)c2ccccc2[nH]c1=O | ≥ 100 | inactive |  |
| CC/C(=N\Cc1ccccc1)c1c(O)c2ccccc2oc1=O | ≥ 100 | inactive |  |
| C/C(=N\C(C)C)c1c(O)c2ccccc2oc1=O | ≥ 100 | inactive |  |
| C/C(=N\CC1CCCCC1)c1c(O)c2ccccc2[nH]c1=O | ≥ 100 | inactive |  |

| SMILES | IC50 [1] [µM] | inhibition (COS-7 [2]) | also measured |
| --- | --- | --- | --- |
| COCC/N=C(\C)c1c(O)c2ccccc2oc1=O | ≥ 100 | inactive | CC10 (COS-7 [3]): 286 µM; CC50 (COS-7 [3]): > 200 µM; IC50 [4]: 52 µM; IC50 [5]: 90 µM; Ratio IC50 [6]: 0.6 |
| CC(=N)C1C(=O)Oc2ccccc2C1=O (stereo unspecified) | ≥ 100 | inactive |  |
| CCCCCC/N=C(\C)c1c(O)c2ccccc2oc1=O | ≥ 100 | inactive |  |
| C/C(=N\Cc1cccc(C)c1)c1c(O)c2ccccc2oc1=O | ≥ 100 | inactive |  |
| CCC/N=C(\C)c1c(O)c2ccccc2[nH]c1=O | ≥ 100 | inactive |  |
| CC/N=C(\C)C1C(=O)Oc2ccccc2C1=O (stereo unspecified) | ≥ 100 | inactive |  |
| C/C(=N\Cc1ccncc1)c1c(O)c2ccccc2oc1=O | ≥ 100 | inactive | solubility kinetic at 1 h [7]: > 400 µM |
| CCC(C)/N=C(\C)c1c(O)c2ccccc2oc1=O (stereo unspecified) | ≥ 100 | inactive |  |
| C/C(=N\Cc1ccccc1)c1c(O)c2ccccc2n(C)c1=O | ≥ 100 | inactive |  |
| CCC(C)/N=C(\C)c1c(O)c2ccccc2[nH]c1=O (stereo unspecified) | ≥ 100 | inactive |  |
| CCCC/N=C(\C)c1c(O)c2ccccc2[nH]c1=O | ≥ 100 | inactive |  |
| C/C(=N\CC(C)C)c1c(O)c2ccccc2[nH]c1=O | ≥ 100 | inactive |  |
| Cc1ccc2c(c1)C(=O)[C@]1(O)CCN(c3ccc(N)cc3)C1=N2 | ≥ 100 |  |  |
| C/C(=N\CCO)c1c(O)c2ccccc2[nH]c1=O | ≥ 100 | inactive |  |
| C/C(=N\Cc1ccccc1C)c1c(O)c2ccccc2oc1=O | ≥ 100 | inactive |  |
| CCOCCC/N=C/c1c(O)c2ccccc2oc1=O | ≥ 100 | inactive | CC10 (COS-7 [3]): 135 µM; CC50 (COS-7 [3]): > 1000 µM; IC50 [4]: ≥ 100 µM; IC50 [5]: 3.3 µM; Ratio IC50 [6]: > 30 |
| C/C(=N\CC(C)C)c1c(O)c2ccccc2oc1=O | ≥ 100 | inactive |  |
| C/C(=N\Cc1ccccc1)c1c(O)c2cc([N+](=O)[O-])ccc2oc1=O | ≥ 100 | inactive |  |
| COCCOCCOCCC/N=C(\C)c1c(O)c2ccccc2oc1=O | ≥ 100 | inactive | IC50 [4]: ≥ 100 µM; IC50 [5]: ≥ 100 µM |
| C/N=C(\C)C1C(=O)Oc2ccccc2C1=O (stereo unspecified) | ≥ 100 | inactive |  |
| CCCCC/N=C(\C)c1c(O)c2ccccc2oc1=O | ≥ 100 | inactive |  |
| CCCCN(CCC/N=C(\C)c1c(O)c2ccccc2oc1=O)Cc1cccc(OC)c1 | ≥ 100 | inactive | IC50 [4]: ≥ 100 µM; IC50 [5]: ≥ 100 µM |
| CCC/C(=N\Cc1ccccc1)c1c(O)c2ccccc2oc1=O | ≥ 100 | inactive |  |
